Series [1] concerns the target T1, Siderocalin (Scn) (Homo sapiens, UniProt P80188). Particulars: cited from earlier work.
The conditions of series [2]: [L] = 10 μmol L^−1, [Fe^III] = 1 μmol L^−1; cited from earlier work.
For series [3], the target named is T1, Siderocalin (Scn). Briefly: Fluorescence quenching binding assay of Scn. Particulars: for Kd: 100 nM Scn, TBS pH 7.4, 5% DMSO. The procedure, abridged:
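Recombinant Scn, 100 nM in TBS pH 7.4 with 32 μg/mL ubiquitin and 5% DMSO, was titrated with 2–10 equivalents of substrate. Tryptophan quenching was read at excitation 281 nm and emission 340 nm, corrected for dilution. Metal complexes were formed in situ from a DMSO ligand stock plus 1 eq. metal salt, equilibrated 1 h, and used as a 6 μM working solution. Apo ligands were prepared without metal. Kd came from a one-site nonlinear least-squares fit.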

As a reminder, the Kd is the free concentration of one partner at which half of the binding sites on the other are occupied at equilibrium, for simple one-to-one binding.

Read-outs that look alike come from different tables or passages of the source. Some results are limits rather than exact numbers.

T1 sequence (P80188 21-198): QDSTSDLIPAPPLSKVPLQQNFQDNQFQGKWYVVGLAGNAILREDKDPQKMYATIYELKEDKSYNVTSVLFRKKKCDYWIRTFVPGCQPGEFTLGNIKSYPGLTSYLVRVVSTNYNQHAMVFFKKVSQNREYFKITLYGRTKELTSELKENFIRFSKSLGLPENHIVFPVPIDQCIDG

For the compound `CC(=O)N(O)CCCC[C@H](NC(=O)CC(O)(CC(=O)N[C@@H](CCCCN(O)C(C)=O)C(=O)O)C(=O)O)C(=O)O` [aerobactin], the “Binding by Scn in words” value at Siderocalin (Scn) [1] (natural siderophores) is “not bound”. As to `O=C1CCC(=O)N(O)CCC(O)CNC(=O)CCC(=O)N(O)CCC(O)CN1` (centres unmarked) [alcaligin], the “Binding by Scn in words” value on Siderocalin (Scn) [1] (natural siderophores) is listed as “not bound”. Take `C[C@H]1OC(=O)[C@@H](NC(=O)CNC(=O)c2cccc(O)c2O)[C@@H](C)OC(=O)[C@@H](NC(=O)CNC(=O)c2cccc(O)c2O)[C@@H](C)OC(=O)[C@H]1NC(=O)CNC(=O)c1cccc(O)c1O` [bacillibactin]: the “Binding by Scn in words” value at Siderocalin (Scn) [1] (apo siderophore) is “bound with high affinity”; on Siderocalin (Scn) [1] (natural siderophores), “sequestered”. As to `CC(=O)N(O)CCCCCNC(=O)CCC(=O)N(O)CCCCCNC(=O)CCC(=O)N(O)CCCCCN` [desferrioxamine B], the “pM value (pM = -log[Fe^III])” value in series [2] was 26.6.

For the compound `O=C(N[C@H]1COC(=O)[C@@H](NC(=O)c2cccc(O)c2O)COC(=O)[C@@H](NC(=O)c2cccc(O)c2O)COC1=O)c1cccc(O)c1O` [enterobactin], the “pM value (pM = -log[Fe^III])” value in series [2] was 35.3. Besides, the “Binding by Scn in words” value is “bound with high affinity” at Siderocalin (Scn) [1] (apo siderophore) and “sequestered” on Siderocalin (Scn) [1] (natural siderophores). Take `O=C(CC(O)(CC(=O)NCCCCNCCCNC(=O)c1ccc(O)c(O)c1)C(=O)O)NCCCCNCCCNC(=O)c1ccc(O)c(O)c1` [petrobactin]: on Siderocalin (Scn) [1], the “Binding by Scn in words” value was “not bound”. With `O=C(N[C@H]1COC(=O)[C@@H](NC(=O)c2cc([C@@H]3O[C@H](CO)[C@@H](O)[C@H](O)[C@H]3O)cc(O)c2O)COC(=O)[C@@H](NC(=O)c2cc([C@@H]3O[C@H](CO)[C@@H](O)[C@H](O)[C@H]3O)cc(O)c2O)COC1=O)c1cccc(O)c1O` [salmochelin-S4], the “Binding by Scn in words” value at Siderocalin (Scn) [1] (natural siderophores) was “not bound”.

As to `O=C(NCCN(CCNC(=O)c1cccc(=O)n1O)CCNC(=O)c1cccc(=O)n1O)c1cccc(=O)n1O` [tren(1,2-HOPO)3], the results for the Kd at Siderocalin (Scn) [3] (Fe^III complex), on Siderocalin (Scn) [3] (V^IV complex) and on Siderocalin (Scn) [3] (no metal (apo ligand)) were over 0.6 µM, 0.3 ± 0.03 µM and 0.25 ± 0.03 µM, respectively. The “Scn affinity in words” value on Siderocalin (Scn) [3] (apo ligand, pH 7.4) is recorded as “micromolar affinity range”. At Siderocalin (Scn) [3] (Fe^III complex), `Cn1ccc(C(=O)NCCN(CCNC(=O)c2ccn(C)c(=O)c2O)CCNC(=O)c2ccn(C)c(=O)c2O)c(O)c1=O` [tren(Me-3,2-HOPO)3] yielded a Kd of over 0.6 µM. In the case of `O=C(NCCN(CCNC(=O)c1cccc(O)c1O)CCNC(=O)c1cccc(=O)n1O)c1cccc(O)c1O` [trenCAM2(1,2-HOPO), tren(CAM)2(1,2-HOPO)], the Kd on Siderocalin (Scn) [3] (Fe^III complex) stood at 0.0008 ± 0.0003 µM; at Siderocalin (Scn) [3] (V^IV complex), 0.04 ± 0.009 µM; on Siderocalin (Scn) [3] (no metal (apo ligand)) it was 0.0014 ± 0.0003 µM. Turning to `Cn1ccc(C(=O)NCCN(CCNC(=O)c2cccc(O)c2O)CCNC(=O)c2cccc(O)c2O)c(O)c1=O` [trenCAM2(Me-3,2-HOPO), tren(CAM)2(Me-3,2-HOPO)], binding at Siderocalin (Scn) [3] (Fe^III complex) was characterised by a dissociation constant (Kd) of 0.12 ± 0.01 µM. As to `O=C(NCCN(CCNC(=O)c1cccc(O)c1O)CCNC(=O)c1cccc(O)c1O)c1cccc(O)c1O` [trenCAM3, tren(CAM)3], the Kd on Siderocalin (Scn) [3] (V^IV complex) is 0.0013 ± 0.0003 µM; at Siderocalin (Scn) [3] (no metal (apo ligand)), 0.0012 ± 0.0002 µM; at Siderocalin (Scn) [1] (Fe^III complex) it was 0.0003 ± 0.0001 µM. As for `O=C(NCCN(CCNC(=O)c1cccc(=O)n1O)CCNC(=O)c1cccc(=O)n1O)c1cccc(O)c1O` [trenCAM(1,2-HOPO)2, tren(CAM)(1,2-HOPO)2], the Kd on Siderocalin (Scn) [3] (Fe^III complex) came to 0.043 ± 0.002 µM; at Siderocalin (Scn) [3] (V^IV complex), 0.22 ± 0.07 µM; on Siderocalin (Scn) [3] (no metal (apo ligand)) it was 0.14 ± 0.01 µM.

In turn, `Cn1ccc(C(=O)NCCN(CCNC(=O)c2cccc(O)c2O)CCNC(=O)c2ccn(C)c(=O)c2O)c(O)c1=O` [trenCAM(Me-3,2-HOPO)2, tren(CAM)(Me-3,2-HOPO)2] came in with a Kd on Siderocalin (Scn) [3] (Fe^III complex) of 0.15 ± 0.02 µM.

The values are drawn from PMC2778733 (Journal of the American Chemical Society, 2008).
